Experimental data from ChEMBL document CHEMBL1140751, “Novel sst5-selective somatostatin dicarba-analogues: synthesis and conformation-affinity relationships” (J Med Chem, 2008).
Numbered stars: 1 amine (or outer) side, 2 acyl side, 3 side chain; on linkers, the order of the positions; unused ones are H or OH. Bridge positions count the residues as written; N and C are the ends. Square brackets hold non-standard residues; d marks the D form. Peptide text beside a SMILES is read from it. Phe(Nα-(CH2)3CO) = O=C([C@H](Cc1ccccc1)N(CCCC(=O)[*:3])[*:1])[*:2]; N(2-aminoethyl)Phe = O=C([C@H](Cc1ccccc1)N(CCN[*:3])[*:1])[*:2]

Tests used:
[1] = biological target: Somatostatin receptor type 1 (Homo sapiens, UniProt P30872); assay: Displacement of [125I](Leu8,D-Trp22,Tyr25)-SRIF28 from human sst1 receptor
Somatostatin receptor type 1, sequence (P30872 whole entry): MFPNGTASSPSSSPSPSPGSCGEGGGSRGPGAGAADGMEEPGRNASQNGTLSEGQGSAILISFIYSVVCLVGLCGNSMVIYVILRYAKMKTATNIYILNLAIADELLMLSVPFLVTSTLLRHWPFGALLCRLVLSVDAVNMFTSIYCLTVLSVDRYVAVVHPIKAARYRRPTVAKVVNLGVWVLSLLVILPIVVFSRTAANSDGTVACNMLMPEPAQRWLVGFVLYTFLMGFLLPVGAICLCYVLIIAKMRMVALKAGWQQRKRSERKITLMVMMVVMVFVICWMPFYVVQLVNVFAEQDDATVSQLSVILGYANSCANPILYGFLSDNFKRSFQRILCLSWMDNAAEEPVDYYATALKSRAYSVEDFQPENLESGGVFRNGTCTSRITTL
In short: (§1)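 Membranes came from CHO-K1 and CCL39 cells stably expressing the human sst1–sst5 receptors. Receptor autoradiography was performed on 20 µm pellet sections mounted on slides. IC50 was derived from signal quantified by computer-assisted image processing.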

[2] = biological target: Somatostatin receptor type 2 (Homo sapiens, UniProt P30874); assay: Displacement of [125I](Leu8,D-Trp22,Tyr25)-SRIF28 from human sst2 receptor; in short: as §1
Somatostatin receptor type 2, sequence (P30874 whole entry): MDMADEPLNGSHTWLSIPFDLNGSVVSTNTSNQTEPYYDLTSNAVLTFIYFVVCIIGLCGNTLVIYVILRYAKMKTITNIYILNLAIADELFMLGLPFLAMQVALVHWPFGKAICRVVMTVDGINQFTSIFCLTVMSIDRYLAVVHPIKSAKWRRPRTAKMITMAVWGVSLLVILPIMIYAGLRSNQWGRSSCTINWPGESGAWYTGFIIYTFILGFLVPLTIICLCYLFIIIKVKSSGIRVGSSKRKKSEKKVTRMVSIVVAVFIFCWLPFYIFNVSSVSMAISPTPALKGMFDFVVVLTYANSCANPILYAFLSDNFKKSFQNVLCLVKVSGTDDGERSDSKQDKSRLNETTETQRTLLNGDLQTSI

[3] = biological target: Somatostatin receptor type 3 (Homo sapiens, UniProt P32745); assay: Displacement of [125I](Leu8,D-Trp22,Tyr25)-SRIF28 from human sst3 receptor; in short: as §1
Somatostatin receptor type 3, sequence (P32745 whole entry): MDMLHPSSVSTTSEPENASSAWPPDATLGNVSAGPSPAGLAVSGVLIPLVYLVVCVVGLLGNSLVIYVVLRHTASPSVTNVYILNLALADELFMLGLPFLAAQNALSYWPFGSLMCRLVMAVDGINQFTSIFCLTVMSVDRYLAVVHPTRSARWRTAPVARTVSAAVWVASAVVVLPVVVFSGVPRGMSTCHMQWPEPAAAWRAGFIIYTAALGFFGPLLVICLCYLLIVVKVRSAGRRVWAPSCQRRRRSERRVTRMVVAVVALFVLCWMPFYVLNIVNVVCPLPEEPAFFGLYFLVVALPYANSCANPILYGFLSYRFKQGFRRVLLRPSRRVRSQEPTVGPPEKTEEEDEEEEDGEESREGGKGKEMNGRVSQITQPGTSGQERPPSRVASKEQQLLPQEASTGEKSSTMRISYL

[4] = biological target: Somatostatin receptor type 4 (Homo sapiens, UniProt P31391); assay: Displacement of [125I](Leu8,D-Trp22,Tyr25)-SRIF28 from human sst4 receptor; in short: as §1
Somatostatin receptor type 4, sequence (P31391 whole entry): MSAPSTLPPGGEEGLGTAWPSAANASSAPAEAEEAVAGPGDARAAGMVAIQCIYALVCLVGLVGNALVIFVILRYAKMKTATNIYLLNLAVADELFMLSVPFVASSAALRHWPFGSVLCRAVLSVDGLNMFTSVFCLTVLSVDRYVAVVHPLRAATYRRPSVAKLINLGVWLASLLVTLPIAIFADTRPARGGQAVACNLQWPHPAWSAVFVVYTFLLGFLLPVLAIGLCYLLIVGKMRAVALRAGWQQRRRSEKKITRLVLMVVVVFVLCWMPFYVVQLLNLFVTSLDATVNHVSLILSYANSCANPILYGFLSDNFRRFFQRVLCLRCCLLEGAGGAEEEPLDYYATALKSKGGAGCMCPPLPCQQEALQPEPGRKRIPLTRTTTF

[5] = biological target: T1, Somatostatin receptor type 5 (Homo sapiens, UniProt P35346); assay: Displacement of [125I](Leu8,D-Trp22,Tyr25)-SRIF28 from human sst5 receptor; in short: as §1
T1 sequence (P35346 whole entry): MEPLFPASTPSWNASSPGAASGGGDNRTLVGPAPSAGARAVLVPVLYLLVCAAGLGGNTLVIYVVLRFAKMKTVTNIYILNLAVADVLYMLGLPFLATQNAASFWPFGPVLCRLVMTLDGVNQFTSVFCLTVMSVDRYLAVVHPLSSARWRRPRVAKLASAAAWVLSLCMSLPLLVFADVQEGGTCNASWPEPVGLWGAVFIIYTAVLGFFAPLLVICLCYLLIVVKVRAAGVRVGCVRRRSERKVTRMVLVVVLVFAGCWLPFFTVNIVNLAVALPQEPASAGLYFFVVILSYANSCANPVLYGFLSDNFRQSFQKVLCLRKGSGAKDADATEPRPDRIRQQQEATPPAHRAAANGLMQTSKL

[6] = biological target: T1, Somatostatin receptor type 5; assay: Binding affinity to sst5 receptor

| Compound | IC50 [1] [nM] | IC50 [2] [nM] | IC50 [3] [nM] | IC50 [4] [nM] | IC50 [5] [nM] | IC50 [6] [nM] |
| --- | --- | --- | --- | --- | --- | --- |
| C[C@@H](O)[C@@H]1NC(=O)[C@H](CCCCN)NC(=O)[C@@H](Cc2c[nH]c3ccccc23)NC(=O)[C@H](Cc2ccccc2)NC(=O)[C@@H](NC(=O)[C@H](N)Cc2ccccc2)C/C=C\C[C@@H](C(=O)N[C@H](CO)[C@@H](C)O)NC1=O | > 1000 | 44 | > 1000 | 412 | 28 | – |
| C[C@@H](O)[C@@H]1NC(=O)[C@H](CCCCN)NC(=O)[C@@H](Cc2c[nH]c3ccccc23)NC(=O)[C@H](Cc2ccccc2)NC(=O)[C@@H](NC(=O)[C@H](N)Cc2ccccc2)CCCC[C@@H](C(=O)N[C@H](CO)[C@@H](C)O)NC1=O | > 1000 | 49 | > 1000 | 214 | 203 | – |

The remaining lines, values ahead:

| IC50 [1] [nM] | IC50 [2] [nM] | IC50 [3] [nM] | IC50 [4] [nM] | IC50 [5] [nM] | IC50 [6] [nM] | Compound |
| --- | --- | --- | --- | --- | --- | --- |
| – | – | – | – | – | 0.4 | C[C@H](N)COC(=O)[C@H](CCCCN)NC(=O)Cc1c(-c2ccc3ccccc3c2)[nH]c2c1ccc1ccccc12 |
| 961 | > 1000 | > 1000 | 141 | 206 | – | C[C@@H](O)[C@@H](CO)NC(=O)[C@@H]1C/C=C\C[C@H](NC(=O)[C@H](N)Cc2ccccc2)C(=O)N[C@@H](Cc2ccccc2)C(=O)N[C@H](Cc2c[nH]c3ccccc23)C(=O)N[C@@H](CCCCN)C(=O)N[C@@H](Cc2ccccc2)C(=O)N1 |
| – | – | – | – | – | 67 | CC(C)[C@@H]1NC(=O)[C@H](CCCCN)NC(=O)[C@@H](Cc2c[nH]c3ccccc23)NC(=O)[C@H](Cc2ccc(O)cc2)NC(=O)[C@H](Cc2ccccc2)NCCNC(=O)CCCN([C@@H](Cc2ccccc2)C(=O)N[C@H](C(N)=O)[C@@H](C)O)C1=O (H-[N(2-aminoethyl)Phe]Y[dW]KV[Phe(Nα-(CH2)3CO)]T-NH2; lactam 1-6) |
